Compounds with a hit are over-represented: about 3% of the library has one in this group of screens.
SENP6 inh: SENP6 protease inhibition; Q9GZR1; Recombinant SENP6 catalytic domain, aminoluciferin luminescence; inhibition, % at 10 µM; actives 1.8% (n = 330,000);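 active means inhibition above about 50% at the single tested dose, limit read from the data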
SENP7 block: blocks the human protease SENP7 | Q9BQF6 | recombinant SENP7, Z-RLRGG-aminoluciferin luminescence, 40 min | inhibition, % at 5 µM | actives 1.5% (n = 330,000);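 active means inhibition above about 50% at the single test dose, limit read from the data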
Target sequence (Q9BQF6 706-1050 limits assumed): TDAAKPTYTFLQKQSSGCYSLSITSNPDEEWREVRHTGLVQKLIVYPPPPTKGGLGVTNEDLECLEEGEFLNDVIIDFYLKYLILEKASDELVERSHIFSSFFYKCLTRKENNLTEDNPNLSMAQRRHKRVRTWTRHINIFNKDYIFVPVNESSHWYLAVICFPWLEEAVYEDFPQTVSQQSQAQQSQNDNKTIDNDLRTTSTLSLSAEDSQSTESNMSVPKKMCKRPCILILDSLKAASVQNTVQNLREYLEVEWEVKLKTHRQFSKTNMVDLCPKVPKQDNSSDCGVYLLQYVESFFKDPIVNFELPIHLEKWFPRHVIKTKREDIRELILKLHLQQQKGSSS
SENP8 block-1: inhibitors of human SENP8 protease | Q96LD8 | purified SENP8, Z-RLRGG-aminoluciferin cleavage, luminescence | inhibition, % at 10 µM | actives 1.2% (n = 330,000) | AID 2540; in the data active means inhibition above about 50%
SENP8 block-2: blocks human SENP8 cleavage of Nedd8 substrate; Q96LD8; recombinant SENP8, Nedd8 substrate fluorescence; inhibition, % at 20 µM; actives 0.64% (n = 360,000); in the data active means inhibition mostly above about 40%, no sharp cut-off; inactive means mostly below about 27%
UBC13 inh: human UBC13 polyubiquitination inhibition. P61088. AID 485273. UBC13 polyubiquitin chain formation, TR-FRET. actives 0.47% (n = 330,000). inhibition, % at 20 µM; in the data active means inhibition above about 45%, passing the limit was not always enough
Apaf1 inhib: inhibitors of human Apaf-1 apoptosome; reconstituted apoptosome caspase-3 activity, DEVD-Rh110 fluorescence; O14727; actives 0.71% (n = 330,000); AID 489030; inhibition, % at 20 µM; active means inhibition of at least 40% at 20 µM
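Medium: Hepes buffer, pH 7.5 / System: biochemical Apaf-1 apoptosome reconstitution / Measured by: Rh110 fluorescence, excitation 480 nm, emission 540 nm / Times: compound with Apaf-1, dATP, procaspase-3 30 min, then 50 min reaction, room temperature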
SENP8 confirm: confirmation of human SENP8 protease inhibitors | shares compounds with SENP7 block | Recombinant SENP8, Z-RLRGG-aminoluciferin luminescence, 60 min | inhibition, % at 12.5 µM | actives 40% (n = 6,200);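 active means mean inhibition across replicates above about 50%, limit read from the data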
SENP6 confirm: human SENP6 inhibition, confirmed; actives 58% (n = 6,200); inhibition, % at 12.5 µM; recombinant SENP6, Z-RLRGG-aminoluciferin luminescence; shares compounds with SENP7 block
SENP7 conf: human SENP7 inhibition, confirmed; shares compounds with SENP7 block; recombinant SENP7, Z-RLRGG-aminoluciferin luminescence, 40 min; inhibition, % at 12.5 µM; actives 69% (n = 6,200)
Casp3 SENP sel: selectivity test for SENP inhibitors: human caspase-3 inhibition; AID 488918; inhibition, % at 12.5 µM; shares compounds with SENP7 block; actives 60% (n = 6,200); purified caspase-3, Z-DEVD-aminoluciferin luminescence, 60 min;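 active means mean inhibition above about 50%, limit read from the data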
Target sequence (P42574 28-227 limits assumed): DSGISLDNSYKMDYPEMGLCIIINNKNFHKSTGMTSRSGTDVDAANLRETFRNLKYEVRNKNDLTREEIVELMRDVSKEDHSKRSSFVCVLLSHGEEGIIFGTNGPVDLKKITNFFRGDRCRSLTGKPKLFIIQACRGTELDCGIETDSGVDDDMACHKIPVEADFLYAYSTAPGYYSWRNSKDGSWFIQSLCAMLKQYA
Luc interf: luminescence interference (SENP counter-screen); AID 488919; actives 39% (n = 6,200); inhibition, % at 12.5 µM; shares compounds with SENP7 block; Pre-incubated SENP8/Z-RLRGG-aminoluciferin, luciferase luminescence interference;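 active means mean inhibition above about 50% when retested at one dose, limit read from the data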
A number is an active result; . = inactive; / = no result given.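 How the source made its calls, unless noted: active means mean inhibition above about 50% in the one-dose retest (limit read from the data); inactive means the rest.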

SMILES | SENP6 inh | SENP7 block | SENP8 block-1 | SENP8 block-2 | UBC13 inh | Apaf1 inhib | SENP8 confirm | SENP6 confirm | SENP7 conf | Casp3 SENP sel | Luc interf
CC(CC(c1ccccc1)N1CCc2ccccc2C1)=NO (stereo not given) | / | / | / | . | / | / | / | / | / | / | /
CN(C)c1ccc(C(=O)/C=C/c2cccnc2)cc1 | . | . | . | . | . | . | / | / | / | / | /
Cc1ccc(NC(=O)CN2CCc3cc4c(cc3C2)OCCCO4)cc1C | . | . | . | . | . | . | / | / | / | / | /
CCOc1ccc2oc(C(=O)Nc3nccs3)c(C)c2c1 | . | 77.6 | . | . | . | . | . | . | . | . | .
COc1ccc(CCn2nc(C)c([N+](=O)[O-])c2C)cc1 | 71 | 59 | . | . | . | . | 57 | 53 | 82 | 79 | 62
CC(C)N1CCC1(C)C(=O)Nc1nccc2cccnc12 (stereo not given) | / | / | / | . | / | / | / | / | / | / | /
Cc1ccc(/C(N)=N/OC(=O)c2ccc(Cl)cc2Cl)cc1 | 79 | 64 | . | . | . | . | . | 50 | 84 | . | 59
c1cc2c3c(cccc3c1)C(N1CCCCC1)=N2 | 69 | . | . | . | . | 91 | . | . | . | . | .
O=C(NC(=S)Nc1ccc(S(=O)(=O)Nc2nccs2)cc1)c1ccccc1 | 64.3 | . | . | . | . | . | 59.9 | 59.4 | 80.1 | 61.0 | 61.2
Cn1cccc1/C=C1\SC(=S)N(NC(=O)c2ccccc2O)C1=O | . | . | . | 47 | . | . | / | / | / | / | /
CCCCCC(=O)Nc1nc(C)c(-c2csc(Nc3cc(OC)ccc3OC)n2)s1 | . | . | . | . | . | . | / | / | / | / | /
CC1(Oc2ccccc2)CCN(Cc2csc3ccccc23)C1 (stereo not given) | / | / | / | . | / | / | / | / | / | / | /
CCCCCCn1cc(CN2CC(N(C)CC)CS2(=O)=O)nn1 (stereo not given) | / | / | / | . | / | / | / | / | / | / | /
C[C@H](CO)N1C[C@H](C)[C@@H](CN(C)Cc2ccc(Cl)c(Cl)c2)OCc2cnnn2CCCC1=O | / | / | / | . | / | / | / | / | / | / | /
Cc1nc2ccc(NC(=O)c3sccc3C)cc2s1 | 84.9 | 69.3 | 59.9 | . | . | . | 70.7 | 70.7 | 90.0 | 80.6 | 73.1
O=C(NCc1cccc(C(F)(F)F)c1)c1csc([C@H]2C[C@H](O)[C@@H](CO)O2)n1 | / | / | / | . | / | / | / | / | / | / | /
Cc1ccc(C)c(C2C(=O)c3ccccc3C2=O)c1 | . | . | . | . | . | . | / | / | / | / | /
Cc1cccc(/C=C/C(=O)c2ccc(N3CCOCC3)cc2)c1 | 89.1 | 92.4 | 84.4 | / | . | . | . | . | . | 55.2 | 80.2
CC(C)Cc1cc(C(=O)Nc2cc(Cl)ccc2Cl)no1 | . | . | . | . | . | . | / | / | / | / | /
C=CCn1c2ccccc2c(=O)c2cc(C#Cc3ccccn3)ccc21 | 72 | . | 56 | . | . | . | 61 | 66 | 82 | . | .
COC(=O)C1=CN(c2ccc(C(C)(C)C)cc2)C(N)=C(C#N)C1c1ccccc1F (stereo not given) | / | / | / | . | / | / | / | / | / | / | /
COc1ccc(-c2cc(=O)c3cc(OC)ccc3[nH]2)cc1 | 84.2 | 81.2 | 74.1 | . | . | . | . | 77.9 | 96.5 | 93.4 | .
O=C(Cn1nnc(-c2ccccc2)n1)N/N=C/c1cccc([N+](=O)[O-])c1 | . | . | . | . | . | . | / | / | / | / | /
CN(C)c1ccc(/C=C/C(=O)c2cccc(Br)c2)cc1 | 52 | . | . | . | . | . | . | . | . | . | .
CC(=O)Nc1cccc(/C(C)=N/Nc2ccc(S(=O)(=O)Nc3ccccc3C(=O)O)cc2[N+](=O)[O-])c1 | / | / | / | . | / | / | / | / | / | / | /
SMILES | SENP6 inh | SENP7 block | SENP8 block-1 | SENP8 block-2 | UBC13 inh | Apaf1 inhib | SENP8 confirm | SENP6 confirm | SENP7 conf | Casp3 SENP sel | Luc interf
Cc1ccc(-c2nc(-c3ccccc3)no2)cc1 | 63 | 98 | 96 | . | . | . | 78 | 86 | 95 | 91 | 50
Cc1ccnc2nc(C(=O)Nc3ccc4c(c3)OCO4)nn12 | 67 | . | 57 | . | . | . | . | 63 | 53 | 90 | .
Nn1c(Nc2ccccc2)nc2ccccc21 | 66.7 | . | . | . | . | . | 50.9 | . | 81.0 | 72.7 | 59.0
COCCNC(=O)C1CCCN(S(=O)(=O)c2c(C)noc2/C=C/c2cccs2)C1 (stereo not given) | . | . | . | . | . | . | / | / | / | / | /
Cc1ccc(O)c(-c2cc(-c3ccc(F)cc3)no2)c1 | 76.9 | 80.9 | 57.2 | . | . | . | . | 68.5 | 55.8 | 68.1 | .
Cc1ccsc1/C=N/NC(=O)c1ccc2c(c1)OCCO2 | 79.1 | 83.1 | 65.4 | . | . | . | 84.0 | 79.4 | 95.2 | 90.4 | 80.6
Nc1c(C(=O)NCCN2CCOCC2)c2nc3ccccc3nc2n1CCc1ccccc1 | . | . | . | . | . | . | / | / | / | / | /
c1ccc(N2[C@@H]3c4ccccc4C[C@H]2c2ccccc23)cc1 | / | / | / | . | / | / | / | / | / | / | /
O=C(Nc1nc2cc3c(cc2s1)OCCO3)c1cccc(N2C(=O)CCC2=O)c1 | . | . | . | . | . | . | / | / | / | / | /
COc1ccc([C@H]2CC(=O)C[C@@H](CCn3cc(-c4ccncc4)nn3)O2)cc1 | / | / | / | . | / | / | / | / | / | / | /
CC(C)Sc1nc2sc(-c3ccccc3)cc2c(=O)n1N | . | . | . | . | . | . | / | / | / | / | /
Cc1nc2cc(NC(=O)c3ccc([N+](=O)[O-])s3)ccc2s1 | . | . | . | . | . | . | / | / | / | / | /
Cc1ccc(CSc2nc3ncccc3[nH]2)cc1 | 80.8 | 67.3 | 63.7 | . | . | . | . | 77.0 | 95.4 | . | 80.8
CCCNC(=O)C1CC(=O)N(c2ccc(OCc3ccc(Cl)cc3)cc2)C1 (stereo not given) | 84 | 88 | 61 | . | . | . | . | . | . | . | .
CC1(C)OC(=O)C2=C(C[C@@H](CCc3ccccc3)O[C@H]2C2CCCC2)O1 | / | / | / | . | / | / | / | / | / | / | /
O=c1c(-c2ccc(F)cc2)coc2cc(O)ccc12 | 86.3 | . | 82.3 | . | . | . | 89.5 | 90.2 | 99.0 | 93.7 | 89.6
COc1cc(C2C=C(Nc3ccccc3)C(=O)N2c2ccccc2)ccc1O (stereo not given) | . | . | . | . | . | . | / | / | / | / | /
Cc1ccc(-n2nnc(-c3cccnc3)n2)cc1 | . | . | . | . | . | . | / | / | / | / | /
c1csc(-c2nc(CN3CCSCC3)cs2)c1 | 80 | 88 | 74 | . | . | . | 80 | 80 | 96 | 94 | 86
O=C1C(Cl)=C(NCCc2ccccc2)C(=O)c2ccccc21 | / | / | / | . | / | / | / | / | / | / | /
